Here are results for 15 compounds from ChEMBL document CHEMBL2417490, “Synthesis and biological evaluation of pyrazolo[4,3-d]pyrimidine analogues” (Eur J Med Chem, 2013).

Values after ≈ are worked out from the molar mass of the structure shown.

The target in assay [1] is Xanthine dehydrogenase/oxidase (Homo sapiens, UniProt P47989). As to the kind of experiment: Inhibition of xanthine oxidase (unknown origin) using xanthine as substrate assessed as uric acid formation preincubated for 5 mins followed by substrate addition measured every minute up to 8 mins by spectrophotometric analysis.
A short description of assay [2]: Cytotoxicity against human 7221 cells assessed as inhibition of cell replication after 72 hrs by MTT assay. Type of assay: functional, cell-based. The essentials:
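7221 hepatoma cells, harvested in log phase with 0.05% trypsin/1 mM EDTA and grown at 37 °C in 5% CO₂, were plated, grown overnight and then exposed to a concentration series (final DMSO <0.1%). MTT was added for 4 h and absorbance read at 570 nm. IC₅₀ came from probit analysis.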

A short description of assay [3]: Cytotoxicity against human 7402 cells assessed as inhibition of cell replication after 72 hrs by MTT assay. Type of assay: functional, cell-based. An outline of the steps:
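7402 hepatoma cells, harvested in log phase with 0.05% trypsin/1 mM EDTA and grown at 37 °C in 5% CO₂, were seeded at 1 × 10⁵ cells/mL, grown overnight and then exposed to a concentration series (final DMSO <0.1%). MTT was added for 4 h and absorbance read at 570 nm. IC₅₀ came from probit analysis.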

Chain of Xanthine dehydrogenase/oxidase (P47989 whole entry): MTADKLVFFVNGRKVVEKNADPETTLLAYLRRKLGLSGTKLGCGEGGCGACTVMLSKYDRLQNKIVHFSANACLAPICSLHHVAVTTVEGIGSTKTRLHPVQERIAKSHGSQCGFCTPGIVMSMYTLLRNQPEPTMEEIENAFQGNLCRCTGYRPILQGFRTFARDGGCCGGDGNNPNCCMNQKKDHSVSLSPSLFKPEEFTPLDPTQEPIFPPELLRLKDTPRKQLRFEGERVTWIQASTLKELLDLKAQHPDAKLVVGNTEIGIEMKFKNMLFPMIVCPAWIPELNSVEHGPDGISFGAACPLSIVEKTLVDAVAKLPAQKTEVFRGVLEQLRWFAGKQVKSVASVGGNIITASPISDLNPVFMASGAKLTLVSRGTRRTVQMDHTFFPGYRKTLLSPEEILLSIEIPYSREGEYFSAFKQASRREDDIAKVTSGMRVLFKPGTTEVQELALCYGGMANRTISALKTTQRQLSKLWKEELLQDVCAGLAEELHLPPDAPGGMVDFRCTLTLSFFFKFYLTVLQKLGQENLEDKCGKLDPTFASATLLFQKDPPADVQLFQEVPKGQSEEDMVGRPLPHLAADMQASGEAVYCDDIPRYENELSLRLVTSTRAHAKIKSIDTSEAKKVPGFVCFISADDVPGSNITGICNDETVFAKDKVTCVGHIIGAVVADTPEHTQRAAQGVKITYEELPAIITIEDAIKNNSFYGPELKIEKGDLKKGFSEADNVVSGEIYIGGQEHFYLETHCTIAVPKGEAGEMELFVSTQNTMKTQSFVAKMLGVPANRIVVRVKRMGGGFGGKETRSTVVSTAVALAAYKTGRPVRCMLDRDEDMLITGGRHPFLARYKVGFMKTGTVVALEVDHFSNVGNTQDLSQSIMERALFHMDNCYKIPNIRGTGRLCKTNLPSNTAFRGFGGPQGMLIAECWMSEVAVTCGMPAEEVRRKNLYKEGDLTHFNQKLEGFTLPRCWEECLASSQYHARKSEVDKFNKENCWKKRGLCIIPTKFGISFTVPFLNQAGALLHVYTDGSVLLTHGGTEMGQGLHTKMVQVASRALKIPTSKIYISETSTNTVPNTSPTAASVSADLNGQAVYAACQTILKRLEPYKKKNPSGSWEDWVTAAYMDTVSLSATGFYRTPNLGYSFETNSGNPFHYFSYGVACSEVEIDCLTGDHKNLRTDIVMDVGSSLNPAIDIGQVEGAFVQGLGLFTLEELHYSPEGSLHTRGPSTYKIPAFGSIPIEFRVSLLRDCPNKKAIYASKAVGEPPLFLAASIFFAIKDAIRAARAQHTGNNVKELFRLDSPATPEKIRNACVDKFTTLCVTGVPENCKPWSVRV

In the case of `O=C(O)Cn1ncc2c(Nc3ccc(NC(=O)c4ccccc4)cc3)ncnc21`, the IC50 in assay [1] (read-out: IC50 (converted)) was 104 µM; in assay [2], over 100 µg/mL; in assay [3] it was over 100 µg/mL.
As for `C=CCNC1=C2C[C@@H](C)C[C@H](OC)[C@H](O)[C@@H](C)/C=C(\C)[C@H](OC(N)=O)[C@@H](OC)/C=C\C=C(/C)C(=O)NC(=CC1=O)C2=O` (stereo in doubt) [TANESPIMYCIN], the values for the IC50 in assay [2] and in assay [3] were 5.77 µg/mL (≈ 9.85 µM) and 7.27 µg/mL (≈ 12.4 µM), respectively.
The corresponding values for `CCOC(=O)Cn1ncc2c(Nc3ccc(N)cc3)ncnc21` are over 64 µg/mL and over 64 µg/mL.
On to `CCOC(=O)Cn1ncc2c(Nc3ccc(NC(=O)CCl)cc3)ncnc21`, for which the IC50 in assay [2] is 3.51 µg/mL (≈ 9.03 µM); in assay [3], 7.27 µg/mL (≈ 18.7 µM).
On to `O=C(O)Cn1ncc2c(Nc3ccc(NS(=O)(=O)c4ccccc4)cc3)ncnc21`, for which the IC50 was 144 µM in assay [1] (read-out: IC50 (converted)), over 100 µg/mL in assay [2] and over 100 µg/mL in assay [3].
For `CCOC(=O)Cn1ncc2c(Cl)ncnc21`, the IC50 entry in assay [1] is “Not Active”; in assay [2] it was over 100 µg/mL; in assay [3], over 100 µg/mL.
As for `O=C(O)Cn1ncc2c(Nc3ccc(NC(=O)CCl)cc3)ncnc21`, the IC50 was 102 µM in assay [1] (read-out: IC50 (converted)), over 100 µg/mL in assay [2] and over 100 µg/mL in assay [3].
For `CCOC(=O)Cn1ncc2c(Nc3ccc(NC(=O)c4ccccc4)cc3)ncnc21`, the IC50 is 81.9 µM in assay [1] (read-out: IC50 (converted)), over 100 µg/mL in assay [2] and over 100 µg/mL in assay [3].
Regarding `CCOC(=O)Cn1ncc2c(Nc3ccc(NS(=O)(=O)c4ccc([N+](=O)[O-])cc4)cc3)ncnc21`, the IC50 is over 201 µM in assay [1] (read-out: IC50 (converted)), over 64 µg/mL in assay [2] and over 64 µg/mL in assay [3].
As to `O=C(O)Cn1ncc2c(Nc3ccc(NS(=O)(=O)c4ccc([N+](=O)[O-])cc4)cc3)ncnc21`, the figures for the IC50 in assay [1] (read-out: IC50 (converted)), in assay [2] and in assay [3] were 190 µM, over 100 µg/mL and over 100 µg/mL, respectively.
Regarding `CCOC(=O)Cn1ncc2c(Nc3ccc(NS(=O)(=O)c4ccc(Br)cc4)cc3)ncnc21`, the IC50 entry in assay [1] is “Not Active”; in assay [2], over 64 µg/mL; in assay [3], over 64 µg/mL.
Consider `CCOC(=O)Cn1ncc2c(Nc3ccc(NC(C)=O)cc3)ncnc21`, for which the IC50 in assay [1] (read-out: IC50 (converted)) is 109 µM; in assay [2], over 64 µg/mL; in assay [3] it was over 64 µg/mL.
With `O=C(O)Cn1ncc2c(Nc3ccc(NS(=O)(=O)c4ccc(Br)cc4)cc3)ncnc21`, the values for the IC50 in assay [1] (read-out: IC50 (converted)), in assay [2] and in assay [3] were over 199 µM, over 64 µg/mL and over 64 µg/mL, respectively.
Take `CC(=O)Nc1ccc(Nc2ncnc3c2cnn3CC(=O)O)cc1`: the values for the IC50 in assay [1] (read-out: IC50 (converted)), in assay [2] and in assay [3] were 103 µM, over 64 µg/mL and over 64 µg/mL, respectively.
As for `CCOC(=O)Cn1ncc2c(Nc3ccc(NS(=O)(=O)c4ccccc4)cc3)ncnc21`, the IC50 in assay [1] (read-out: IC50 (converted)) is 172 µM; in assay [2], over 100 µg/mL; in assay [3] it was over 100 µg/mL.
